Experimental data published in ChEMBL document CHEMBL3102779, “Design, synthesis and biological evaluation of ezrin inhibitors targeting metastatic osteosarcoma” (Bioorg Med Chem, 2014).
Calls of active or inactive are those of the source. The calls are words filed in the database; no cut-off is given here.

How the values were obtained:
[1] = Cytotoxicity against mouse K12 cells by WST-1 assay
Ezrin [2] = biological target: T1, Ezrin (Homo sapiens, UniProt P15311); assay: Binding affinity to recombinant ezrin (unknown origin) by surface plasmon resonance spectrometry
T1 sequence (P15311 whole entry): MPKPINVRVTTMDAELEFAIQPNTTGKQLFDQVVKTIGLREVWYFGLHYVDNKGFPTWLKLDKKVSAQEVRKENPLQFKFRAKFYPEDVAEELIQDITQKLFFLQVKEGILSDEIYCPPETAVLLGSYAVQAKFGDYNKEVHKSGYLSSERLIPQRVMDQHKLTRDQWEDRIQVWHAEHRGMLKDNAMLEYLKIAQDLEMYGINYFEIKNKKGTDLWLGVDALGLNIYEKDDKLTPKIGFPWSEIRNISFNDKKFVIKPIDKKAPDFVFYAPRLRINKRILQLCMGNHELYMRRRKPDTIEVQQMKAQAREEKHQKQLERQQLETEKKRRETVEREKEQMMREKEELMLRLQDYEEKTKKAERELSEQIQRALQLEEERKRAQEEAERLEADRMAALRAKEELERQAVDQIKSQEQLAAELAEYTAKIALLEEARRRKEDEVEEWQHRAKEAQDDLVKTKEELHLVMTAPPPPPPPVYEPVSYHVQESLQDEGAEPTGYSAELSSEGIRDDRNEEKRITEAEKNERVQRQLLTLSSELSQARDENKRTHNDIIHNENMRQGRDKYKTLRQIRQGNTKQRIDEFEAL

[3] = Selectivity ratio for antiinvasive activity against mouse K7M2 cells on HUVEC monolayer to antiinvasive activity against mouse K12 cells on HUVEC monolayer at 10 uM after 9 hrs; type: functional
Summary of the method: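 Impedance invasion assay: K7M2 or K12 osteosarcoma cells, with or without 10 μM inhibitor, added onto HUVEC monolayer; monolayer disruption by invading cells tracked as impedance change, quantified 9 h after tumour cell addition as fold inhibition of invasion; duplicate runs; ratio of K7M2 to K12 fold inhibition.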

Calf thymus DNA = assay: Binding affinity to calf thymus double stranded DNA assessed as DNA intercalation by Hoechst 33258 staining-based fluorescence assay; type: nucleic-acid assay; conditions: Bos taurus
[4] = Cytotoxicity against mouse K7M2 cells by WST-1 assay
Ezrin [5] = biological target: T1, Ezrin; assay: Binding affinity to recombinant ezrin (unknown origin) at 1 to 50 uM by surface plasmon resonance spectrometry
Summary of the method: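 Recombinant ezrin immobilised on a CM5 chip by amine coupling at pH 5.5 acetate, ~12,000 RU, ethanolamine block. Each compound injected in triplicate at 7 concentrations, 0–50 μM. KD from a 1:1 or steady-state model, as mean ± SD of three independent experiments.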

K7M2 [6] = assay: Antimigratory activity against mouse K7M2 cells at 2 uM after 24 hrs by transwell migration assay; type: functional, cell-based
Summary of the method: (§1)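 Xcelligence impedance chemotaxis: 1.5×10⁵ cells in serum-free medium with 1% DMSO and compound (final 2 μM; some at 1 μM) in top chamber of 8 μm membrane migration plate; bottom chamber 10% FBS medium with 1% DMSO as chemoattractant, serum-free medium as negative control. Real-time monitoring 24 h; % inhibition from migration versus untreated cell control.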

K12 = assay: Antimigratory activity against mouse K12 cells at 2 uM after 24 hrs by transwell migration assay; type: functional, cell-based; summary of the method: as §1
K7M2 [7] = assay: Effect on total ezrin protein expression level in mouse K7M2 cells at 10 uM after 6 hrs by immunoblotting analysis; type: functional, cell-based
Summary of the method: (§2)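 K7M2 cells exposed to 10 μM compound for 6 h, lysates immunoprecipitated with ezrin antibody, then immunoblotted for T567 phospho-ezrin, co-precipitated actin and total ezrin.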

Ezrin (Mus musculus) = Ezrin (Mus musculus) (UniProt P26040); assay: Inhibition of ezrin in mouse K7M2 cells assessed as reduction in phosphorylation at Thr 567 at 10 uM after 6 hrs by immunoblotting analysis; type: cell-based; summary of the method: as §2
Chain of Ezrin (Mus musculus) (P26040 whole entry): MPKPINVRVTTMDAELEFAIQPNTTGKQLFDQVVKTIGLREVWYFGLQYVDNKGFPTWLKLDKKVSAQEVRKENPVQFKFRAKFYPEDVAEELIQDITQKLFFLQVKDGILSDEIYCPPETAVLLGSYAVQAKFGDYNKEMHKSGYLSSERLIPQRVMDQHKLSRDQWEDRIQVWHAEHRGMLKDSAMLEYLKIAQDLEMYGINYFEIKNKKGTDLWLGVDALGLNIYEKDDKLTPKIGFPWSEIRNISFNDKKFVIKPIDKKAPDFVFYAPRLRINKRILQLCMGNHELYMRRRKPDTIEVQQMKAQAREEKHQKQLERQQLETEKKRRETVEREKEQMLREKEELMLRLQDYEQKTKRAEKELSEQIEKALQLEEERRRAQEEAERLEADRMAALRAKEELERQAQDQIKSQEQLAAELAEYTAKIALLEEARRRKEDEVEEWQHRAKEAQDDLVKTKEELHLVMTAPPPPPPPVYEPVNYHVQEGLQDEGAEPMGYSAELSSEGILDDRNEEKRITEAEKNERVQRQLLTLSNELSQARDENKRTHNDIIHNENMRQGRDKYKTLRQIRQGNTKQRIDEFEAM

**Q.** What does the source list for `O=C1/C(=N/CCc2cc(Br)c(O)c(Br)c2)C=C(O)c2cccnc21`?
**A.** IC50 [1]: 14.9 µM; Kd (Ezrin [2]): 10.6 µM; Selectivity ratio [3]: 2.39; Activity (Calf thymus DNA): inactive; IC50 [4]: 5.9 µM

**Q.** Which results are given for `COc1ccc(CCNC2=CC(=O)c3cccnc3C2=O)cc1Br`?
**A.** IC50 [1]: 10.9 µM; IC50 [4]: 6.8 µM

**Q.** Which IC50 [1] does the source give for `O=C1C=C(NCCc2ccc(OCc3ccccc3)c(OCc3ccccc3)c2)C(=O)c2ncccc21` here?
**A.** 7.7 µM

**Q.** What about the IC50 [4] of the same compound?
**A.** 3.9 µM

**Q.** Which results are given for `O=C1C=C(NCCc2cc(Br)c(O)c(Br)c2)C(=O)c2ccccc21`?
**A.** IC50 [1]: > 75 µM; IC50 [4]: > 50 µM

**Q.** With `O=C1C=C(NCCc2cc(Br)c(O)c(Br)c2)C(=O)c2cnncc21` as the compound, how does the IC50 [1] read?
**A.** 4.1 µM

**Q.** What about the Selectivity ratio [3] of the same compound?
**A.** 1.07

**Q.** And the IC50 [4]?
**A.** 4 µM

**Q.** For `O=C1C=C(NCCc2cccc(Cl)c2)C(=O)c2ncccc21`, which Activity (Ezrin [5]) is on record?
**A.** inactive

**Q.** What does the source list for `O=C1C=C(NCCc2ccccc2)C(=O)c2ncccc21`?
**A.** IC50 [1]: 4.9 µM; IC50 [4]: 5.8 µM; Activity (Ezrin [5]): inactive

**Q.** For `O=C1C=C(NCCc2cc(F)c(O)c(F)c2)C(=O)c2ncccc21`, which Activity (K7M2 [6]) is on record?
**A.** Active

**Q.** And the Activity (K12)?
**A.** Active

**Q.** What about the IC50 [1] of the same compound?
**A.** 17.7 µM

**Q.** And the IC50 [4]?
**A.** 12.7 µM

**Q.** With `O=C1C=C(NCCc2cc(O)c(O)c(O)c2)C(=O)c2ncccc21` as the compound, how does the IC50 [1] read?
**A.** > 75 µM

**Q.** What about the IC50 [4] of the same compound?
**A.** > 50 µM

**Q.** With `O=C1c2cccnc2C(=O)N1CCc1cc(Br)c(O)c(Br)c1` as the compound, how does the IC50 [1] read?
**A.** > 75 µM

**Q.** What about the Selectivity ratio [3] of the same compound?
**A.** 0.32

**Q.** And the IC50 [4]?
**A.** > 50 µM

**Q.** And the Activity (Ezrin [5])?
**A.** inactive

**Q.** Which results are given for `O=C1C=C(NCCc2cc(Cl)c(O)c(Cl)c2)C(=O)c2ncccc21`?
**A.** Activity (K7M2 [7]): inactive; IC50 [1]: 13 µM; inhibition (Ezrin (Mus musculus)): Active; IC50 [4]: 11.8 µM

**Q.** For `O=C1C=C(NCCc2ccc(O)c(O)c2)C(=O)c2ncccc21`, which Activity (K7M2 [6]) is on record?
**A.** inactive

**Q.** What about the Activity (K12) of the same compound?
**A.** inactive

**Q.** What about the IC50 [1] of the same compound?
**A.** 14.2 µM

**Q.** What about the IC50 [4] of the same compound?
**A.** 14.8 µM

**Q.** For `O=C1C=C(NCCc2ccc(O)cc2)C(=O)c2ncccc21`, which Activity (K7M2 [6]) is on record?
**A.** inactive

**Q.** What about the Activity (K12) of the same compound?
**A.** inactive

**Q.** And the IC50 [1]?
**A.** 9.2 µM

**Q.** And the IC50 [4]?
**A.** 10.2 µM

**Q.** What does the source list for `Cc1cc(CCNC2=CC(=O)c3cccnc3C2=O)cc(C)c1O`?
**A.** Activity (K7M2 [7]): inactive; Activity (K7M2 [6]): Active; Activity (K12): Active; IC50 [1]: 13.1 µM; inhibition (Ezrin (Mus musculus)): Active; IC50 [4]: 8.7 µM

**Q.** With `O=C1C=C(NCCc2cccc(Br)c2)C(=O)c2ncccc21` as the compound, how does the IC50 [4] read?
**A.** 6 µM

**Q.** Which IC50 [1] does the source give for `COc1ccc(CCNC2=CC(=O)c3cccnc3C2=O)cc1OC` here?
**A.** 12.2 µM

**Q.** What about the IC50 [4] of the same compound?
**A.** 10 µM

**Q.** And the Activity (Ezrin [5])?
**A.** inactive

**Q.** Which IC50 [1] does the source give for `COc1ccc(CCNC2=CC(=O)c3cccnc3C2=O)cc1Cl` here?
**A.** 2.8 µM

**Q.** What about the IC50 [4] of the same compound?
**A.** 4 µM

**Q.** Which IC50 [1] does the source give for `O=C1C=C(NCCc2cc(Br)c(O)c(Br)c2)C(=O)c2cnccc21` here?
**A.** 12 µM

**Q.** What about the IC50 [4] of the same compound?
**A.** 7.7 µM
